Data on 31 compounds can be found in ChEMBL document CHEMBL4831487, “Fragment-based drug design targeting syntenin PDZ2 domain involved in exosomal release and tumour spread” (Eur J Med Chem, 2021).

Activity calls are given as the source filed them. The calls are words filed in the database; no cut-off is given here. Where only a bound is given, the exact number is not on record here.

The target of assay [1] is Syntenin-1/Syndecan-2 (Homo sapiens) (UniProt O00560+P34741). The assay is described as follows: Inhibition of recombinant human full-length GST-tagged syntenin-1/Syndecan-2 complex interaction expressed in Escherichia coli ER2566 at 400 uM measured after 16 hrs by HTRF assay. The essentials:
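GST-syntenin-1 full length expressed in E. coli ER2566 (0.4 mM IPTG, overnight at 30 °C), purified on GSTrap; HTRF binding to syndecan-2. Compounds at 400 μM, single well, plates spun then incubated 16 h at 4°C. Excitation 337 nm, emission 665/620 ratio; % inhibition from DMSO-only max and no-protein min signals.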
(In general: Time-resolved FRET reads energy transfer from a long-lived donor to a nearby acceptor.)

For assay [2], the target named is T1, Syntenin-1/Syndecan-2 (Homo sapiens, UniProt O00560). Description: Inhibition of recombinant human full-length GST-tagged syntenin-1/Syndecan-2 complex interaction expressed in Escherichia coli ER2566 measured after 16 hrs by HTRF assay. The gist of the method:
(§1)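 HTRF assay of E. coli ER2566-expressed GST-syntenin-1 full length binding to syndecan-2; serial DMSO dilutions of compound in triplicate, 16 h at 4°C after spin. 665/620 nm ratio (excitation 337 nm) converted to % inhibition versus DMSO-only and no-protein controls to derive IC50; for line 4, buffer contained 0.01% NP40.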

The target in assay [3] is T1, Syntenin-1/Syndecan-2. Description: Inhibition of recombinant human full-length GST-tagged syntenin-1/Syndecan-2 complex interaction expressed in Escherichia coli ER2566 in presence of NP40 detergent measured after 16 hrs by HTRF assay. The gist of the method: as §1
Assay [4] concerns MCF7. The assay is described as follows: Down regulation of syntenin-1 level in human MCF7 cells at 100 uM measured after 16 hrs by Western blot analysis. Format: functional, cell-based. The gist of the method: (§2)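 MCF-7 cells (DMEM-F12, 10% FCS, 37°C, 5% CO2) treated at 100 μM or DMSO 0.2% vehicle for 16 h in medium with 10% exosome-depleted FCS. Exosomes isolated from medium by sequential centrifugation at 4 °C (500 g, 10,000 g, 100,000 g pellet, PBS wash); loading normalized to parent cell number. SDS-PAGE western blot; mean signal relative to vehicle, N independent experiments, one-way ANOVA with Tukey posttest.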
Background: In western blotting, separated proteins are transferred to a membrane and probed.

Assay [5] has as its system MCF7. Description: Down regulation of flotillin-1 level in human MCF7 cells at 100 uM measured after 16 hrs by Western blot analysis. Format: functional, cell-based. The essentials: as §2

T1 sequence (O00560 whole entry): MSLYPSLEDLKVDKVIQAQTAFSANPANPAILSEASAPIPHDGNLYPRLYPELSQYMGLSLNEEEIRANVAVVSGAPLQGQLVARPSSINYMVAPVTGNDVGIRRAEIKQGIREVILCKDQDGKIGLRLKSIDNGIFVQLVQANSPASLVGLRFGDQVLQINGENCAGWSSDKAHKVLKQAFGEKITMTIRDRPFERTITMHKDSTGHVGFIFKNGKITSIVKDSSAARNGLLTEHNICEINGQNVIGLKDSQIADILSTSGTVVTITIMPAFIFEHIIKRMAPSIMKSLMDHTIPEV
T1 sequence (P34741 whole entry, further chain): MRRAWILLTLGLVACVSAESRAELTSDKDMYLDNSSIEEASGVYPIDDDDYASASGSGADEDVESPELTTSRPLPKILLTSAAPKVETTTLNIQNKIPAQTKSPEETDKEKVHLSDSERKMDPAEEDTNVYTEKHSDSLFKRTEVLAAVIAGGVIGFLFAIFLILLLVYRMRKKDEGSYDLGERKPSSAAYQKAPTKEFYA

As to `CC(C)[C@H](NC(=O)CCOc1ccccc1)C(=O)O`, the inhibition (as a rule, the relative decrease from the control value, in per cent) in assay [1] came to 0%.
Still for that read-out and setting: for `C[C@H](NC(=O)CCSc1ccc(Cl)cc1)C(=O)O` the value was 56%; for `C[C@H](NC(=O)CSc1ccccc1)C(=O)O`, 0%.
`CC(C)[C@H](NC(=O)COc1ccc(Cl)cc1)C(=O)O`: in assay [1], the inhibition stood at 16%.
Consider `C[C@H](NC(=O)COc1ccc(Cl)cc1)C(=O)O`, for which the inhibition in assay [1] is 0%.
Same read-out and setting: in the case of `C[C@H](NC(=O)CCSc1ccccc1)C(=O)O` it was 19%; in that of `C[C@H](NC(=O)CCOc1ccc(Cl)cc1)C(=O)O`, 6%.
As for `C[C@H](NC(=O)CCOc1ccccc1)C(=O)O`, the inhibition in assay [1] worked out at 11%.
For the compound `O=C(CCSc1ccc(Cl)cc1)N[C@@H](Cc1ccccc1)C(=O)O`, the inhibition in assay [1] is 0%.
Same read-out and setting: for `CC(C)[C@H](NC(=O)CSc1ccccc1)C(=O)O` the value was 20%.
Take `CC(C)[C@H](NC(=O)CCSc1ccc(-c2ccc(S(=O)(=O)N3CCCCC3)cc2)cc1)C(=O)O`: the IC50 (commonly the concentration that gives 50% inhibition) at Syntenin-1/Syndecan-2 [2] was more than 200 µM.
Still for that read-out and setting: for `CC(C)[C@H](NC(=O)CCSc1ccc(-c2cccc(CO)c2)cc1)C(=O)O` the value was 96 µM.
Turning to `CC(C)[C@H](NC(=O)CSc1ccc(Cl)cc1)C(=O)O`, the inhibition in assay [1] was determined as 56%. In addition, the IC50 at Syntenin-1/Syndecan-2 [3] is 864 µM.
Regarding `CC(C)[C@H](NC(=O)CCSc1ccc(-c2ccc(CNC(=O)OC(C)(C)C)cc2)cc1)C(=O)O`, the IC50 on Syntenin-1/Syndecan-2 [2] amounted to 69 µM.
Consider `CC(C)[C@H](NC(=O)CCSc1ccc(Cl)cc1)C(=O)O`, for which the outcome with MCF7 [4] was Active. Moreover, the values for the IC50 at Syntenin-1/Syndecan-2 [2] and on Syntenin-1/Syndecan-2 [3] were 33 µM and 45 µM, respectively. Further, the inhibition in assay [1] is 94%. For the same compound, the result with MCF7 [5] was inactive.
Consider `CC(C)[C@H](NC(=O)CCSc1ccccc1)C(=O)O`, for which, in assay [1], the inhibition is 76%.
Consider `O=C(CCOc1ccc(Cl)cc1)N[C@@H](Cc1ccccc1)C(=O)O`, for which, in assay [1], the inhibition was determined as 1%.
With `CC(C)[C@H](NC(=O)CCSc1ccc(Br)cc1)C(=O)O`, the outcome in the assay on MCF7 [4] was Active. Besides, the IC50 on Syntenin-1/Syndecan-2 [2] amounted to 47 µM; at Syntenin-1/Syndecan-2 [3], 51 µM. The result in the assay on MCF7 [5] was inactive.
`COCCOc1ccc(-c2ccc(SCCC(=O)N[C@H](C(=O)O)C(C)C)cc2)cn1`: the IC50 on Syntenin-1/Syndecan-2 [2] came out at 112 µM.
On the same count and under the same terms, for `CC(C)[C@H](NC(=O)CCSc1ccc(-c2cccc(O)c2)cc1)C(=O)O` the value was more than 200 µM.
As to `C[C@H](NC(=O)COc1ccccc1)C(=O)O`, the inhibition in assay [1] is 0%.
As to `CC(C)[C@H](NC(=O)CCSc1ccc(-c2ccc(CCC(=O)O)cc2)cc1)C(=O)O`, the half-inhibitory concentration (IC50) at Syntenin-1/Syndecan-2 [2] is more than 200 µM.
`C[C@H](NC(=O)CSc1ccc(Cl)cc1)C(=O)O`: in assay [1], the inhibition is 25%.
Same read-out and setting: for `CC(C)[C@H](NC(=O)COc1ccccc1)C(=O)O` the value was 7%.
In the case of `CC(=O)Nc1ccc(-c2ccc(SCCC(=O)N[C@H](C(=O)O)C(C)C)cc2)cn1`, the IC50 at Syntenin-1/Syndecan-2 [2] amounted to 177 µM.
In the case of `O=C(CCSc1ccccc1)N[C@@H](Cc1ccccc1)C(=O)O`, in assay [1], the inhibition was found to be 0%.
For the compound `CC(C)[C@H](NC(=O)CCSc1ccc(-c2cccc(S(N)(=O)=O)c2)cc1)C(=O)O`, the IC50 on Syntenin-1/Syndecan-2 [2] worked out at 78 µM.
For the compound `CC(C)[C@H](NC(=O)CCOc1ccc(Cl)cc1)C(=O)O`, the inhibition in assay [1] was 31%.
`O=C(CCOc1ccccc1)N[C@@H](Cc1ccccc1)C(=O)O`: in assay [1], the inhibition worked out at 0%.
For the compound `CC(C)[C@H](NC(=O)CCCc1ccccc1)C(=O)O`, the inhibition in assay [1] came out at 9%.
Regarding `CC(C)[C@H](NC(=O)CCSc1ccc(-c2ccc(OS(C)(=O)=O)cc2)cc1)C(=O)O`, the IC50 was determined as 7.4 µM at Syntenin-1/Syndecan-2 [2] and 204 µM at Syntenin-1/Syndecan-2 [3].
